Experimental data taken from ChEMBL document CHEMBL4330096, “Discovery of potent and selective 5-azaindazole inhibitors of leucine-rich repeat kinase 2 (LRRK2) - Part 1” (Bioorg Med Chem Lett, 2019).

Columns and labels:
[1] = molecular target: T1, Inhibitor of nuclear factor kappa-B kinase subunit beta (Homo sapiens) (UniProt O14920); assay: Inhibition of IKKb (unknown origin) at 10 uM relative to control
T1 sequence (whole entry): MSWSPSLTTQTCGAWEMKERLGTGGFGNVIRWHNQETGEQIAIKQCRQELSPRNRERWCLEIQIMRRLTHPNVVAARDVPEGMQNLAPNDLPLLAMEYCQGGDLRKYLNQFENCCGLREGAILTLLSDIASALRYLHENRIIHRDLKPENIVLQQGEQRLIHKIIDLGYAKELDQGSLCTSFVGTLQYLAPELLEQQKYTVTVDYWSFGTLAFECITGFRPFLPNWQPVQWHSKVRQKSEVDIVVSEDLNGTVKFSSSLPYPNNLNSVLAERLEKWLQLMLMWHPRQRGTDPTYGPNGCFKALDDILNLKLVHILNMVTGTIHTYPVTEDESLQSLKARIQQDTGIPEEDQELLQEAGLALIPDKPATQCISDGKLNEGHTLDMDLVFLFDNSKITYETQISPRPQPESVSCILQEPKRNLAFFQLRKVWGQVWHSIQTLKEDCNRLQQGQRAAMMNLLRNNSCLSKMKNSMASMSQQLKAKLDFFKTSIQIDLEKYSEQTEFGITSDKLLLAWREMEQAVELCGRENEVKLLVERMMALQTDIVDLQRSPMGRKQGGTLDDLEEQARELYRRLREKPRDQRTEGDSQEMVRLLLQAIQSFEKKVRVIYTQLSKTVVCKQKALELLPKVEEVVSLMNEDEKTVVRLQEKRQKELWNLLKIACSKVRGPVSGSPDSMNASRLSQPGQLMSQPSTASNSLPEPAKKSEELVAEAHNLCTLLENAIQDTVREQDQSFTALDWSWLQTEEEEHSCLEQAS
In short: (§1)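 Single-point screen of each compound against a panel of 59 protein kinases, at 1 or 10 μM. The panel data are also summarised as a rescaled geometric mean selectivity score.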

[2] = molecular target: Tyrosine-protein kinase CSK (Homo sapiens) (UniProt P41240); assay: Inhibition of CSK (unknown origin) at 10 uM relative to control; in short: as §1
[3] = molecular target: 3-phosphoinositide-dependent protein kinase 1 (Homo sapiens) (UniProt O15530); assay: Inhibition of PDK1 (unknown origin) at 10 uM relative to control
[4] = molecular target: Insulin-like growth factor 1 receptor (Homo sapiens) (UniProt P08069); assay: Inhibition of IGF1R (unknown origin) at 10 uM relative to control; in short: as §1
[5] = molecular target: Fibroblast growth factor receptor 1 (Homo sapiens) (UniProt P11362); assay: Inhibition of FGFR1 (unknown origin) at 10 uM relative to control; in short: as §1
[6] = molecular target: T2, Serine/threonine-protein kinase Nek2 (Homo sapiens) (UniProt P51955); assay: Inhibition of NEK2a (unknown origin) at 10 uM relative to control
T2 sequence (whole entry): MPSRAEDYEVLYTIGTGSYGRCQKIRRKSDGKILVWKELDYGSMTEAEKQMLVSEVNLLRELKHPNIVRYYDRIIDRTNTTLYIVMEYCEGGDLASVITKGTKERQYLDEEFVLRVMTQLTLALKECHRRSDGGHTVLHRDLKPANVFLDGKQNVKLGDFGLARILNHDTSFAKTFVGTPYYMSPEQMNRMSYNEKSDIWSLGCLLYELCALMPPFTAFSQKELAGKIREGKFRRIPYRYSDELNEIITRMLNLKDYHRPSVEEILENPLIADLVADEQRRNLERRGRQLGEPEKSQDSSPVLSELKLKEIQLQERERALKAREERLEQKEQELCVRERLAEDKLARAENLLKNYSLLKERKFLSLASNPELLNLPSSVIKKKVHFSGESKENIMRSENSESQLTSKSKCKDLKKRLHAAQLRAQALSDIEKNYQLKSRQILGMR
In short: (§2)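 Single-concentration screen of each compound against a 59-protein-kinase panel, run at 10 µM or 1 µM. Activity relative to control is shown as a heat map across the panel.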

[7] = molecular target: Serine/threonine-protein kinase Nek6 (Homo sapiens) (UniProt Q9HC98); assay: Inhibition of NEK6 (unknown origin) at 10 uM relative to control; in short: as §2
[8] = molecular target: Tyrosine-protein kinase BTK (Homo sapiens) (UniProt Q06187); assay: Inhibition of BTK (unknown origin) at 10 uM relative to control; in short: as §1
[9] = molecular target: Mitogen-activated protein kinase 9 (Homo sapiens) (UniProt P45984); assay: Inhibition of JNK2 (unknown origin) at 10 uM relative to control; in short: as §1
[10] = molecular target: Serine/threonine-protein kinase PAK 4 (Homo sapiens) (UniProt O96013); assay: Inhibition of PAK4 (unknown origin) at 10 uM relative to control; in short: as §2
[11] = molecular target: T3, Ephrin type-B receptor 3 (Homo sapiens) (UniProt P54753); assay: Inhibition of EPHB3 (unknown origin) at 10 uM relative to control; in short: as §1
T3 sequence (whole entry): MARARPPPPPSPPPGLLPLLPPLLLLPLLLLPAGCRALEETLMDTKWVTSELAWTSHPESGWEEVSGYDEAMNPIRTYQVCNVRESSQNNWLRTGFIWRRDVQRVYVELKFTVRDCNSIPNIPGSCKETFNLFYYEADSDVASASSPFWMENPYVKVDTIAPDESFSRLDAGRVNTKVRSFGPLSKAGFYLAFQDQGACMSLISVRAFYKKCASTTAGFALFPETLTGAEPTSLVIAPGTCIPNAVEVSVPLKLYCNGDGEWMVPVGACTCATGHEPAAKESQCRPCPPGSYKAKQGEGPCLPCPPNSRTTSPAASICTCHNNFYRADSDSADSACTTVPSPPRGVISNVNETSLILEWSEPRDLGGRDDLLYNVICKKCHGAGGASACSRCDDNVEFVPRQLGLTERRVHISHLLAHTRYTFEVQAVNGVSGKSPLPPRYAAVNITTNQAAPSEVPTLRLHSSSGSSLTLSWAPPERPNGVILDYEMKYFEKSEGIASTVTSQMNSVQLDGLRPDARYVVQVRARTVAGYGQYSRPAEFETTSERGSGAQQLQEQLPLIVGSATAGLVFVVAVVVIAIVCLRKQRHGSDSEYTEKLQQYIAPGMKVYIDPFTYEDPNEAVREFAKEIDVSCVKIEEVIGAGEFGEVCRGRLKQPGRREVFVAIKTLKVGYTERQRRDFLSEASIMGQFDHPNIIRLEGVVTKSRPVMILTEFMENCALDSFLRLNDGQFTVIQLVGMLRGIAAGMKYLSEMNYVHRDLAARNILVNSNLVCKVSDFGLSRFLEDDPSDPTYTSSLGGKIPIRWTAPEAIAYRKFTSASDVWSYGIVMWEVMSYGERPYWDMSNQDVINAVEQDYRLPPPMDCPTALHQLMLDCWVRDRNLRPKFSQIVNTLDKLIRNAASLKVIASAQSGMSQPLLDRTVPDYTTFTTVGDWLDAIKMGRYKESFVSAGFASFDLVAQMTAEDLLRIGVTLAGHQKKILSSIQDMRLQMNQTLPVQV

Tyrosine-protein kinase BTK (Homo sapiens), sequence (Q06187 whole entry): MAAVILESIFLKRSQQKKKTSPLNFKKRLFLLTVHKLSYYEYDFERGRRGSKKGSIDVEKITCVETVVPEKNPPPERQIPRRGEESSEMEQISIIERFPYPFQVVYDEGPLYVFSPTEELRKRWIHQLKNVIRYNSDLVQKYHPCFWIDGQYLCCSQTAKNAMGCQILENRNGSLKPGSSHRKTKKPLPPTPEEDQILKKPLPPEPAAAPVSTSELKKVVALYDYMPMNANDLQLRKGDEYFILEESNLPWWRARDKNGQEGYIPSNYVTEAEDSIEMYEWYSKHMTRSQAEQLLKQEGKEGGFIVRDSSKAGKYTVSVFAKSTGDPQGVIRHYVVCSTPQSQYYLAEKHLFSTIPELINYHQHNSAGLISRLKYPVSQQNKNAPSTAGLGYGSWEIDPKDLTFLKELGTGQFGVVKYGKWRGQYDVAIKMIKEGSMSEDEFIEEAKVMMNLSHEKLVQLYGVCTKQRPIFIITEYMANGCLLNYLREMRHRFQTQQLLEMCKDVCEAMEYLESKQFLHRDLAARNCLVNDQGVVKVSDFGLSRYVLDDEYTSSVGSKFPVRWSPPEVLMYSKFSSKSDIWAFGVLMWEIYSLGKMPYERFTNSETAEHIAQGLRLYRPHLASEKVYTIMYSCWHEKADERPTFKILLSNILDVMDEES
Insulin-like growth factor 1 receptor (Homo sapiens), sequence (P08069 31-736 limits assumed): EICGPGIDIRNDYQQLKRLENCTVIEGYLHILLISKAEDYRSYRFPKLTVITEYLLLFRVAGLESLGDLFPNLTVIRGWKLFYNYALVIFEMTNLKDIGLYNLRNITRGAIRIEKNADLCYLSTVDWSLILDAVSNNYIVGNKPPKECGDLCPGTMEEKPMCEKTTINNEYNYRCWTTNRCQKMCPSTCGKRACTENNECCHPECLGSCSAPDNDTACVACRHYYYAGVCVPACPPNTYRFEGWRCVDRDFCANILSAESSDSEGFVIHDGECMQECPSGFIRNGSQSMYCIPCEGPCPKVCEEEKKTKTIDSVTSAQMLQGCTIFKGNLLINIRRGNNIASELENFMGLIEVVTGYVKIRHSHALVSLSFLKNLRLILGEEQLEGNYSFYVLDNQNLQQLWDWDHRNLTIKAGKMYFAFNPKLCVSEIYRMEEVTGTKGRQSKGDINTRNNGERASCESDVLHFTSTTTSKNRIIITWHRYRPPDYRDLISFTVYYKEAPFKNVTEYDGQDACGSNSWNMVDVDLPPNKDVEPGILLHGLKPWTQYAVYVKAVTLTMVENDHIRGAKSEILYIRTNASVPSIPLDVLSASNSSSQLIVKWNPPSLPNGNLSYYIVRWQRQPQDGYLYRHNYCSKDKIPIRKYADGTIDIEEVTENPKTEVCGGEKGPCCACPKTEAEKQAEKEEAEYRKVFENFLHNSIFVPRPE
Insulin-like growth factor 1 receptor (Homo sapiens), sequence (P08069 741-1367 limits assumed): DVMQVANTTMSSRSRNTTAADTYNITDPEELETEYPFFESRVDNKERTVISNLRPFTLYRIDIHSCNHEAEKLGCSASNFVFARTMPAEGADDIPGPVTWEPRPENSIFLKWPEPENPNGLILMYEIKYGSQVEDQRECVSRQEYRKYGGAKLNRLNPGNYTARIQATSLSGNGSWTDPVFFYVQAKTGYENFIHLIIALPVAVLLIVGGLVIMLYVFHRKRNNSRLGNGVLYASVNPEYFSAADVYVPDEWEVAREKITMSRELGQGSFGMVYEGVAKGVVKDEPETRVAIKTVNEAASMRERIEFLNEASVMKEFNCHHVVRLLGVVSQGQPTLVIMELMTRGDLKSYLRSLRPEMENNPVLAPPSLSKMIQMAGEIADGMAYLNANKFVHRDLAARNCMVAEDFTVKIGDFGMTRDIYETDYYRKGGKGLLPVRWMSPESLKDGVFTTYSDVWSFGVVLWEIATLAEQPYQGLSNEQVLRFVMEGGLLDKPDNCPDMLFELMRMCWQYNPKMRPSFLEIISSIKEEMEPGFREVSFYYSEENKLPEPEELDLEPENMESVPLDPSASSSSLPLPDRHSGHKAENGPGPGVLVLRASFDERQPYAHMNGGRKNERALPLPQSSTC
Tyrosine-protein kinase CSK (Homo sapiens), sequence (P41240 2-450 limits assumed): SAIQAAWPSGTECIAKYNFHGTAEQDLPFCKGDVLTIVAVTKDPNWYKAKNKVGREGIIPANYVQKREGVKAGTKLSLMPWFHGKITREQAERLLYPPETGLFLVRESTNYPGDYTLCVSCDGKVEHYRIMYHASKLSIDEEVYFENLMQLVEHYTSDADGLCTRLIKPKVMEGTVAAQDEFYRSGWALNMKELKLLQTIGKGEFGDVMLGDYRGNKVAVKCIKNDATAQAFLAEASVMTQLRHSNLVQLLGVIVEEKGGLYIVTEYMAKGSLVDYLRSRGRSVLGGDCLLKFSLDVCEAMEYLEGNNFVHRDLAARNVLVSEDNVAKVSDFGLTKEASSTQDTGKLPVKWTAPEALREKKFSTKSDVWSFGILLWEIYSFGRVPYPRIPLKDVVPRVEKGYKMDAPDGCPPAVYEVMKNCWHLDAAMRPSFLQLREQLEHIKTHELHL
3-phosphoinositide-dependent protein kinase 1 (Homo sapiens), sequence (O15530 whole entry, looked up): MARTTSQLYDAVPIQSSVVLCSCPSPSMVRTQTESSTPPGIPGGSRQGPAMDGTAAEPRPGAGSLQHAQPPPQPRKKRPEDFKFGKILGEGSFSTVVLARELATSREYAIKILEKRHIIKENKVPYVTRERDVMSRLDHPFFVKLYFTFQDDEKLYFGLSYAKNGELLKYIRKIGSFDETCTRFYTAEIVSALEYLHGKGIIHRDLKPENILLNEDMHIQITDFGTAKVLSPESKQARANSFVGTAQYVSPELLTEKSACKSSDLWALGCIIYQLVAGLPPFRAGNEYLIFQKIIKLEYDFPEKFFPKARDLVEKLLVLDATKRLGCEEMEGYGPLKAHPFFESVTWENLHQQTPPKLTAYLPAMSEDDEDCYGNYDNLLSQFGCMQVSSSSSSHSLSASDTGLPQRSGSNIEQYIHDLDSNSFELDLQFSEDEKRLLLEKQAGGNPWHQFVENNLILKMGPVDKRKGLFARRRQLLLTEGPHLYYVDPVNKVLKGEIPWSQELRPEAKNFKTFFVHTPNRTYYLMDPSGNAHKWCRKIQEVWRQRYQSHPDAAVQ
Mitogen-activated protein kinase 9 (Homo sapiens), sequence (P45984 whole entry, looked up): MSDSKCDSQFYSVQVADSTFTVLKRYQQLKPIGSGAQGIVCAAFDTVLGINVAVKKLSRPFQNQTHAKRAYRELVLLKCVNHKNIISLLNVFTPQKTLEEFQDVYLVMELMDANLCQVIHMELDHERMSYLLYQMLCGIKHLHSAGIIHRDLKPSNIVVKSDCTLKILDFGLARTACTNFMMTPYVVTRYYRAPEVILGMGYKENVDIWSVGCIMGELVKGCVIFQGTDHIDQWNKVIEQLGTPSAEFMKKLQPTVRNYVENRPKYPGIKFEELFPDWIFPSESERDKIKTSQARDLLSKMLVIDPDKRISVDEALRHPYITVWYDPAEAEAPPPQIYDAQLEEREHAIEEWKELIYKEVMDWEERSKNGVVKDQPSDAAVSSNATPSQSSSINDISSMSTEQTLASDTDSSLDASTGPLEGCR
Serine/threonine-protein kinase Nek6 (Homo sapiens), sequence (Q9HC98 whole entry): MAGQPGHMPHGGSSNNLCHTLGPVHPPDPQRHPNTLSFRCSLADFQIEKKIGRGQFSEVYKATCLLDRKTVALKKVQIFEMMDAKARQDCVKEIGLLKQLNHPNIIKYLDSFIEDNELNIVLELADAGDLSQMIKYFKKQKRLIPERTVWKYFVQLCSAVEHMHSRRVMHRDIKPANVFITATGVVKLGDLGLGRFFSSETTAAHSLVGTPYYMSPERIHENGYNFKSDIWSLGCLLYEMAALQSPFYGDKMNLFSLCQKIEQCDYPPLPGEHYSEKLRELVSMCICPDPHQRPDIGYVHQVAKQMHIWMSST
Serine/threonine-protein kinase PAK 4 (Homo sapiens), sequence (O96013 whole entry, looked up): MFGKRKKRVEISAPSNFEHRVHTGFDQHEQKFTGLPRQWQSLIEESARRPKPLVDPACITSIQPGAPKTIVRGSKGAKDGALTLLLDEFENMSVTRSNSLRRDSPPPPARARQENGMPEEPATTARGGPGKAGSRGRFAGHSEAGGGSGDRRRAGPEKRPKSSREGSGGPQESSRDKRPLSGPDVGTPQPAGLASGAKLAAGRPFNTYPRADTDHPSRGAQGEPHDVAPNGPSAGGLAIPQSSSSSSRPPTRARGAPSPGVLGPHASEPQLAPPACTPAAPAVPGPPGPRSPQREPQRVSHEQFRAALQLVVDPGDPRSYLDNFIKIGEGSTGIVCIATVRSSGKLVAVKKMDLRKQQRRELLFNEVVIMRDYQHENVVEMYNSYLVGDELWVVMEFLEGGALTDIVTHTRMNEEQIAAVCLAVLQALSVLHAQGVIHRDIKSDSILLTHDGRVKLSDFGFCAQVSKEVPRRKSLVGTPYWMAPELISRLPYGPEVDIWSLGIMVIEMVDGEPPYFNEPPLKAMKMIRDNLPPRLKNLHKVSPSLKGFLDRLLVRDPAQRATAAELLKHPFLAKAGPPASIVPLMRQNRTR

Compound	inhibition [1]	inhibition [2]	inhibition [3]	inhibition [4]	inhibition [5]	inhibition [6]	inhibition [7]	inhibition [8]	inhibition [9]	inhibition [10]	inhibition [11]
Cc1n[nH]c2ccnc(NC3CCCCC3)c12	29%	0%	13%	88%	69%	0%	13%	70%	41%	40%	39%
Cc1n[nH]c2ccnc(Nc3ccc4ncsc4c3)c12		0%						10%	49%		
Cc1n[nH]c2ccnc(OC3CCCCC3)c12	35%	20%	34%	98%	84%	0%	4%	40%	66%	85%	92%
Cc1n[nH]c2ccnc(Nc3ccccc3F)c12	49%	8%	25%	81%	66%	2%	12%	26%	54%	44%	39%
